Active and inactive are the calls of the source. The calls are words filed in the database; no cut-off is given here. Some results are limits rather than exact numbers.

Data set [1] has as its system RAW264.7. The experiment in a line: Antiinflammatory activity in mouse RAW264.7 cells assessed as inhibition of LPS-induced IL-6 production preincubated 2 hrs before LPS stimulation measured after 22 hrs by ELISA. The class given is functional, cell-based. Put shortly: (§1)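 RAW 264.7 macrophages were pretreated for 2 h with compound across 0–80 μM, with hydrocortisone (20 μM) as control. LPS was then added for a further 22 h. IL-6 or IL-1β in the culture medium was quantified by ELISA.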
(An ELISA detects its analyte on a solid surface through an enzyme-linked reagent.)

For data set [2], the system named is RAW264.7. The experiment in a line: Antiinflammatory activity in mouse RAW264.7 cells assessed as inhibition of LPS-induced nitric oxide production at 33.3 uM preincubated 2 hrs before LPS stimulation measured after 22 hrs. Type of data set: functional.
Data set [3] concerns RAW264.7. The experiment in a line: Antiinflammatory activity in mouse RAW264.7 cells assessed as inhibition of LPS-induced TNFalpha production at 33.3 uM preincubated 2 hrs before LPS stimulation measured after 22 hrs by ELISA. The class given is functional.
Data set [4] concerns RAW264.7. The experiment in a line: Cytotoxicity against mouse RAW264.7 cells assessed as cell viability at 10 to 100 uM after 24 hrs by MTS assay. To be noted: raw264.7, 24 h. The class given is cell-based. Put shortly: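 RAW264.7 cells were seeded at 2 × 10^6 cells per well and grown to 80% confluency. They were then exposed to compound over a 10–100 μM gradient for 24 h, and viability was read colorimetrically by MTS.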
(Tetrazolium dyes change colour on reduction, which living cells bring about.)

Data set [5] has as its system RAW264.7. Nature of the data set: Antiinflammatory activity in mouse RAW264.7 cells assessed as inhibition of LPS-induced IL-1beta production preincubated 2 hrs before LPS stimulation measured after 22 hrs by ELISA. The class given is functional, cell-based. Put shortly:
as §1

The subject of data set [6] is RAW264.7. Nature of the data set: Antiinflammatory activity in mouse RAW264.7 cells assessed as inhibition of LPS-induced IL-6 production at 40 uM preincubated 2 hrs before LPS stimulation measured after 22 hrs by ELISA. The class given is functional. Put shortly:
as §1

The test system of data set [7] is RAW264.7. Nature of the data set: Antiinflammatory activity in mouse RAW264.7 cells assessed as inhibition of LPS-induced IL-1beta production at 40 uM preincubated 2 hrs before LPS stimulation measured after 22 hrs by ELISA. The class given is functional. Put shortly:
as §1

As a reminder, the inhibition is the share of the control response that was lost under treatment. For the compound `Cc1oc(=O)c2c(c1C)O[C@@]1(C)[C@H](C2)[C@@H](C)[C@]2(O)CC(=O)C(C)(C)C(=O)[C@@]2(O)[C@H]1O`, the inhibition entry with RAW264.7 [1] and in the data set on RAW264.7 [5] was “inactive” each time. In addition, the inhibition at 33.3 µM in the data set with RAW264.7 [2] and in the data set with RAW264.7 [3] was less than 35% throughout. Also, the Activity entry with RAW264.7 [4] is on record as “Non-toxic”.
On to `Cc1oc(=O)c2c(c1C)O[C@@]1(C)[C@@H]([C@@H](C)[C@]3(O)CC(=O)C(C)(C)C(=O)[C@@]3(O)[C@H]1O)[C@H]2O`, for which the inhibition at 40 µM with RAW264.7 [6] amounted to 69%; with RAW264.7 [7], 47%. For the same compound, the inhibition entry in the data set on RAW264.7 [1] and with RAW264.7 [5] was “Dose-dependent effect” in each case. The inhibition at 33.3 µM with RAW264.7 [2] and with RAW264.7 [3] was less than 35% in each case. Moreover, the Activity result in the data set with RAW264.7 [4] is “Non-toxic”.
As to `Cc1oc(=O)c2c(c1C)O[C@@]1(C)[C@H](C2=O)[C@@H](C)[C@]2(O)CC(=O)C(C)(C)C(=O)[C@@]2(O)[C@H]1O`, the inhibition at 40 µM in the data set with RAW264.7 [6] was 43%; in the data set on RAW264.7 [7], 42%. The inhibition result in the data set with RAW264.7 [1] and in the data set with RAW264.7 [5] was “Dose-dependent effect” in each case. Besides, the inhibition at 33.3 µM with RAW264.7 [2] and with RAW264.7 [3] was less than 35% in each case. Besides, in the data set on RAW264.7 [4], the Activity result is given as “Non-toxic”.
`Cc1cc2c(c(=O)o1)C(=O)[C@@H]1[C@@H](C)[C@]3(O)CC(=O)C(C)(C)C(=O)[C@@]3(O)[C@@H](O)[C@@]1(C)O2`: the inhibition result with RAW264.7 [1] and in the data set on RAW264.7 [5] was “inactive” in each case. The inhibition at 33.3 µM with RAW264.7 [2] and in the data set with RAW264.7 [3] was less than 35% throughout. In addition, the Activity entry in the data set with RAW264.7 [4] is recorded as “Non-toxic”.

Values taken from ChEMBL document CHEMBL3632582, “Aspertetranones A-D, Putative Meroterpenoids from the Marine Algal-Associated Fungus Aspergillus sp. ZL0-1b14” (J Nat Prod, 2015).
